Source: ChEMBL document CHEMBL4680209, “Design, synthesis, and evaluation of new 2-(quinoline-4-yloxy)acetamide-based antituberculosis agents” (Eur J Med Chem, 2020)
Values after ≈ are worked out from the molar mass of the structure shown.

Legend:
[1] = system: Mycobacterium tuberculosis; assay: Inhibition of multidrug-resistant Mycobacterium tuberculosis PT12 clinical isolate QcrB assessed as reduction in bacterial growth by resazurin reduction microplate assay
Procedure, shortened: (§1)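 REMA in Middlebrook 7H9 with 10% ADC and 5% DMSO. Compounds come from 2 mg/mL DMSO stocks as 10-point 2-fold serial dilutions, with a top concentration of 5–40 µg/mL set by solubility. MIC is the lowest concentration preventing resazurin blue-to-pink conversion. Three independent experiments; the modal or highest value is reported, in µM.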

[2] = system: Mycobacterium tuberculosis; assay: Inhibition of Mycobacterium tuberculosis QcrB T313A mutant assessed as reduction in bacterial growth by resazurin reduction microplate assay; procedure, shortened: as §1
[3] = system: Mycobacterium tuberculosis; assay: Inhibition of multidrug-resistant Mycobacterium tuberculosis PT2 clinical isolate QcrB assessed as reduction in bacterial growth by resazurin reduction microplate assay; procedure, shortened: as §1
[4] = system: Mycobacterium tuberculosis; assay: Inhibition of multidrug-resistant Mycobacterium tuberculosis PT20 clinical isolate QcrB assessed as reduction in bacterial growth by resazurin reduction microplate assay; procedure, shortened: as §1
[5] = Ratio of MIC for inhibition of Mycobacterium tuberculosis QcrB T313A mutant to MIC for inhibition of Mycobacterium tuberculosis H37Rv ATCC 27294 QcrB assessed as reduction in bacterial growth

Row | Structure (SMILES) | MIC [1] | MIC [2] | MIC [3] | MIC [4] | Ratio [5]
1 | COc1ccc2nc(C)cc(OCC(=O)c3cccc(Cl)c3)c2c1 | 0.9 µM (≈ 0.308 µg/mL) | 7.3 µM (≈ 2.5 µg/mL) | 0.5 µM (≈ 0.171 µg/mL) | 0.2 µM (≈ 0.0684 µg/mL) | > 4
2 | COc1ccc2nc(C)cc(OCc3ccc(Cl)c(Cl)c3)c2c1 | 0.5 µM (≈ 0.174 µg/mL) | 14.4 µM (≈ 5.01 µg/mL) | 0.2 µM (≈ 0.0696 µg/mL) | 0.2 µM (≈ 0.0696 µg/mL) | > 4
3 | COc1ccc2nc(C)cc(OCc3ccc(C(C)C)cc3)c2c1 | 1 µM (≈ 0.321 µg/mL) | 7.8 µM (≈ 2.51 µg/mL) | 0.5 µM (≈ 0.161 µg/mL) | 0.2 µM (≈ 0.0643 µg/mL) | > 4
4 | NNC(=O)c1ccncc1 | 72.9 µM (≈ 10 µg/mL) | 2.3 µM (≈ 0.315 µg/mL) |  | 146 µM (≈ 20 µg/mL) | 
5 | COc1ccc2nc(C)cc(OCC(=O)c3ccccc3)c2c1 | 2 µM (≈ 0.615 µg/mL) | 32.5 µM (≈ 9.99 µg/mL) | 2 µM (≈ 0.615 µg/mL) | 1 µM (≈ 0.307 µg/mL) | > 4
6 | CO[C@H]1/C=C/O[C@@]2(C)Oc3c(C)c(O)c4c(O)c(c(/C=N/N5CCN(C)CC5)c(O)c4c3C2=O)NC(=O)/C(C)=C\C=C\[C@H](C)[C@H](O)[C@@H](C)[C@@H](O)[C@@H](C)[C@H](OC(C)=O)[C@@H]1C | > 48.6 µM |  | > 48.6 µM | 12.2 µM (≈ 10 µg/mL) | 
